Assay results as given in ChEMBL document CHEMBL1148409, “In vitro structure-activity relationship and in vivo studies for a novel class of cyclooxygenase-2 inhibitors: 5-aryl-2,2-dialkyl-4-phenyl-3(2H)furanone derivatives” (J Med Chem, 2004).
pIC50: −log10 of the molar value.

Tests used:
[1] = target: T1, Prostaglandin G/H synthase 1 (Mus musculus, UniProt P22437); experiment: In vitro inhibitory activity against prostaglandin G/H synthase 1 using mouse peritoneal macrophage method
T1 sequence (P22437 whole entry): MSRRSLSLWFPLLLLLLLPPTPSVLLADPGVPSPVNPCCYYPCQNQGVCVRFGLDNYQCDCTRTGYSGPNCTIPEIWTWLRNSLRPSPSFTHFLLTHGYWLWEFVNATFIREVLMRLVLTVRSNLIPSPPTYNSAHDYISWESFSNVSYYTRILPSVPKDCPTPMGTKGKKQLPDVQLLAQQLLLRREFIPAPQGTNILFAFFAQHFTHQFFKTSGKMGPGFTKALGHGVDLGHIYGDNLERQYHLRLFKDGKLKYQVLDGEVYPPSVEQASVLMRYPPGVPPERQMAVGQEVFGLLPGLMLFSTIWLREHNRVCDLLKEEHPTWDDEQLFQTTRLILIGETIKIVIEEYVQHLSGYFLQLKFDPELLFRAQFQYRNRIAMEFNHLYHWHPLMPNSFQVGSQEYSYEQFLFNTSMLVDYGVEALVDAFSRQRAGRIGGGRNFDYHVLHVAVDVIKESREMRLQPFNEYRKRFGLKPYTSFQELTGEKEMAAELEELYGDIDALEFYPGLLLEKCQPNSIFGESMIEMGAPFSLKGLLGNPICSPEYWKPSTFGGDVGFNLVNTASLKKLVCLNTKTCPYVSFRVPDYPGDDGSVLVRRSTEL
Summary of the method: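 Freshly harvested mouse peritoneal macrophages were the enzyme source. Cells were preincubated 10 min at 37 °C with inhibitor in DMSO, then stimulated with calcium ionophore A23187 for 10 min. The reaction was stopped with indomethacin in 0.1% BSA buffer and centrifuged, and supernatant TXB₂ was measured by ELISA.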

[2] = target: T2, Prostaglandin G/H synthase 2 (Mus musculus, UniProt Q05769); experiment: In vitro inhibitory activity against prostaglandin G/H synthase 2 using mouse peritoneal macrophage method
T2 sequence (Q05769 whole entry): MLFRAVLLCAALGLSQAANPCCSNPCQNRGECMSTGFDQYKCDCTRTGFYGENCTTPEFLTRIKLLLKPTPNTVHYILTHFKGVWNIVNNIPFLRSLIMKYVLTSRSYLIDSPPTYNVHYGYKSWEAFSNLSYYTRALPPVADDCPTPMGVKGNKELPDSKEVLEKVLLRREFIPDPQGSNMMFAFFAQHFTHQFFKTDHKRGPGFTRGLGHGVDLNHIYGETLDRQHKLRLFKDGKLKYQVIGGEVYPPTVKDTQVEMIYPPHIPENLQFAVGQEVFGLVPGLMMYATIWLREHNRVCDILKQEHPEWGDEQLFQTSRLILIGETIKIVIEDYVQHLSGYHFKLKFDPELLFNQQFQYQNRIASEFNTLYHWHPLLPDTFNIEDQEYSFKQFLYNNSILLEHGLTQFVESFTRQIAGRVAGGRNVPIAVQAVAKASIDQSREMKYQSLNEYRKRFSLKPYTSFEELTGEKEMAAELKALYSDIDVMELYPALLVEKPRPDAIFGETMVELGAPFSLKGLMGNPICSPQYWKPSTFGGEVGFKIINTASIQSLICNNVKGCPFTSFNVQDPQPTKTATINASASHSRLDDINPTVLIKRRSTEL

[3] = system: Rattus norvegicus; experiment: Inhibition of carrageenan-induced rat foot oedema following 3 mg/kg administration.; type: functional
Summary of the method: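 Male SD rats (160 ~ 190 g) were fasted overnight and given compound in 1% methylcellulose by oral gavage, at least 5 animals per group. One hour later, 0.05 mL of 1% carrageenan in saline was injected subplantar into the right hindpaw. Paw swelling was measured by plethysmometer 4 h after dosing and expressed as % inhibition.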

[4] = system: Rattus norvegicus; experiment: Antiinflammatory activity was determined by measuring adjuvant-induced arthritis in rats using therapeutic method; dose administered daily once; type: functional
Summary of the method: (§1)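 Therapeutic adjuvant arthritis in male SD rats (160 ~ 190 g). On day 0, 0.1 mL of 1% heat-killed M. butyricum in incomplete Freund's adjuvant was injected subplantar into the right hindpaw. On day 14, rats with left hindpaw swelling over 0.37 mL were selected and randomized. Daily treatment ran from day 14 to day 22, and % inhibition was taken from day-22 foot volumes.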

[5] = system: Rattus norvegicus; experiment: Antiinflammatory activity was determined by measuring adjuvant-induced arthritis in rats using preventive method; Range is 0.1~0.2 (dose administered daily twice); type: functional
Summary of the method: (§2)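 Preventive adjuvant arthritis in male Lewis rats (200 ~ 210 g), 10 per group. On day 0, 0.1 mL of 1% heat-killed M. butyricum in incomplete Freund's adjuvant was injected subplantar into the right hindpaw. Oral gavage dosing ran from day -1 to day 16. Left hindpaw volume was measured by plethysmometer on day 17, and % inhibition versus control was calculated.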

[6] = system: Rattus norvegicus; experiment: Ability of compound to cause gastric ulcerogenicity was determined in rats at 30 mg/kg when administered daily once; type: functional, Stomach
Summary of the method: (§3)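 Male SD rats (130 ~ 140 g) were dosed by oral gavage for 7 days, with compound suspended in 1% methylcellulose. Rats were fasted overnight before necropsy and killed 4 h after the last dose. Stomachs were scored for ulceration on a scale where 1 is an apparently normal stomach and 2 is pinpoint ulcers only.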

[7] = system: Rattus norvegicus; experiment: Antiinflammatory activity was determined by measuring adjuvant-induced arthritis in rats using preventive method; Range is 0.2~0.3 (dose administered daily twice ); type: functional; summary of the method: as §2
[8] = system: Rattus norvegicus; experiment: Antiinflammatory activity was determined by measuring adjuvant-induced arthritis in rats using therapeutic method; (dose administered daily once); type: functional; summary of the method: as §1
[9] = system: Rattus norvegicus; experiment: Antiinflammatory activity was determined by measuring adjuvant-induced arthritis in rats using therapeutic method; dose administered daily twice; type: functional; summary of the method: as §1
[10] = system: Rattus norvegicus; experiment: Antiinflammatory activity was determined by measuring adjuvant-induced arthritis in rats using preventive method; dose administered daily twice; type: functional; summary of the method: as §2
[11] = system: Rattus norvegicus; experiment: Ability of compound to cause gastric ulcerogenicity was determined in rats at 5 mg/kg when administered daily once; type: functional, Stomach; summary of the method: as §3
[12] = system: Rattus norvegicus; experiment: Antiinflammatory activity was determined by measuring adjuvant-induced arthritis in rats using preventive method; dose administered daily once; type: functional; summary of the method: as §2
[13] = system: Rattus norvegicus; experiment: Ability of compound to cause gastric ulcerogenicity was determined in rats at 5 mg/kg; type: functional, Stomach; summary of the method: as §3

Row | pIC50 [1] | pIC50 [2] | SMILES | inhibition in vivo at 3 mg/kg [3] [%] | also measured
1 | 4.54 | 5.84 | CC1(C)OC(c2ccc(S(C)(=O)=O)cc2)=C(c2cccnc2)C1=O |  | 
2 | 6.75 | 7.63 | CC1(C)OC(c2ccc(S(N)(=O)=O)cc2)=C(c2ccccc2)C1=O |  | 
3 | 4.33 | 7.15 | CCC1(C)OC(c2ccc(S(C)(=O)=O)cc2)=C(c2cc(Cl)cc(Cl)c2)C1=O (stereo unspecified) |  | 
4 | 5.12 |  | Cc1cccc(C2=C(c3ccc(S(C)(=O)=O)cc3)OC3(CCCCC3)C2=O)c1 |  | 
5 |  |  | CCC1(C)OC(c2ccc(S(C)(=O)=O)cc2)=C(c2cccc(Cl)c2)C1=O (stereo unspecified) | 23 | 
6 |  |  | Cn1cc(C2=C(c3ccc(S(N)(=O)=O)cc3)OC(C)(C)C2=O)cn1 | 29 | 
7 | 5.30 | 7.73 | CC1(C)OC(c2ccc(S(N)(=O)=O)cc2)=C(c2ccc(F)c(F)c2)C1=O |  | 
8 |  |  | CC1(C)OC(c2ccc(S(N)(=O)=O)cc2F)=C(c2cc(F)cc(F)c2)C1=O | 32 | 
9 | 5.12 | 6.12 | CC1(C)OC(c2ccc(S(C)(=O)=O)cc2)=C(c2ccc(F)c(Cl)c2)C1=O | 31 | 
10 | 4.26 |  | CC1(C)OC(c2ccc(S(N)(=O)=O)cc2F)=C(c2ccccc2)C1=O |  | 
11 |  |  | Cc1cccc(C2=C(c3ccc(S(C)(=O)=O)cc3)OC3(CCCC3)C2=O)c1 | 26 | 
12 |  |  | CC1(C)OC(c2ccc(S(C)(=O)=O)cc2)=C(c2cccc(Cl)c2)C1=O | 16 | 
13 | 7.15 | 7.15 | CC1(C)OC(c2ccc(S(C)(=O)=O)cc2)=C(c2ccc(Br)cc2)C1=O |  | 
14 |  |  | CC1(C)OC(c2ccc(S(N)(=O)=O)c(F)c2)=C(c2cccc(F)c2)C1=O | 27 | 
15 | 4.58 | 5.28 | CS(=O)(=O)c1ccc(C2=C(c3ccccc3)C(=O)C3(CCCCC3)O2)cc1 |  | 
16 |  |  | CC1(C)OC(c2ccc(S(N)(=O)=O)c(F)c2)=C(c2cc(F)cc(F)c2)C1=O | 31 | 
17 |  |  | CC1(C)OC(c2ccc(S(C)(=O)=O)c(F)c2)=C(c2cccc(Cl)c2)C1=O | 28 | 
18 |  |  | CC1(C)OC(c2ccc(S(C)(=O)=O)c(F)c2)=C(c2cc(F)cc(F)c2)C1=O |  | ED50 [4]: > 0.1 mg/kg/day
19 | 4.63 |  | CCC1(C)OC(c2ccc(S(C)(=O)=O)cc2)=C(c2cccc(C(F)(F)F)c2)C1=O (stereo unspecified) |  | 
20 | 4.86 | 6.46 | CC1(C)OC(c2ccc(S(N)(=O)=O)cc2)=C(c2ccsc2)C1=O |  | 

Row | pIC50 [1] | pIC50 [2] | SMILES | inhibition in vivo at 3 mg/kg [3] [%] | also measured
21 | 6.17 | 7.47 | CC(=O)c1ccc(C2=C(c3ccc(S(N)(=O)=O)cc3)OC(C)(C)C2=O)cc1 | 26 | 
22 | 5.70 | 7.57 | CC1(C)OC(c2ccc(S(N)(=O)=O)cc2)=C(c2cccc(C(F)(F)F)c2)C1=O |  | 
23 | 4.06 | 5.84 | Cn1cc(C2=C(c3ccc(S(C)(=O)=O)cc3)OC(C)(C)C2=O)cn1 | 36 | ED50 [4]: ~0.3 mg/kg/day
24 |  |  | CCCCc1ccc(C2=C(c3ccc(S(C)(=O)=O)cc3)OC(C)(C)C2=O)cc1 | 8 | 
25 |  |  | CC(=O)c1ccc(C2=C(c3ccc(S(C)(=O)=O)cc3)OC(C)(C)C2=O)cc1 |  | ED50 [5]: 0.1 mg/kg/day
26 | 5.11 | 5.11 | CS(=O)(=O)c1ccc(C2=C(c3cccc(F)c3)C(=O)C3(CCCC3)O2)cc1 |  | 
27 | 4.09 | 4.87 | CCC1(CC)OC(c2ccc(S(C)(=O)=O)cc2)=C(c2ccccc2)C1=O |  | 
28 | 4.58 | 5.89 | CCC1(CC)OC(c2ccc(S(C)(=O)=O)cc2)=C(c2cccc(C)c2)C1=O |  | 
29 |  |  | CC1(C)OC(c2ccc(S(N)(=O)=O)cc2)=C(c2cccc(Cl)c2)C1=O | 39 | ED50 [4]: 0.03 mg/kg/day
30 |  |  | CC1(C)OC(c2ccc(S(C)(=O)=O)cc2)=C(c2cccc(F)c2)C1=O | 36 | Activity [6]: 1.8; ED50 [7]: 0.3 mg/kg/day; ED50 [8]: 0.07 mg/kg/day
31 |  |  | CC1(C)OC(c2ccc(S(C)(=O)=O)cc2)=C(c2cc(F)cc(F)c2)C1=O | 34 | Activity [6]: 1.8
32 |  |  | CC(=O)c1cccc(C2=C(c3ccc(S(C)(=O)=O)cc3)OC(C)(C)C2=O)c1 | 22 | 
33 |  |  | CC1(C)OC(c2ccc(S(C)(=O)=O)cc2)=C(c2cccc(C(F)(F)F)c2)C1=O | 31 | 
34 |  |  | Cc1ccc(-c2cc(C(F)(F)F)nn2-c2ccc(S(N)(=O)=O)cc2)cc1 [CELECOXIB] | 34 | ED50 [9]: 0.37 mg/kg/day
35 |  |  | Cc1ccc(-c2ncc(Cl)cc2-c2ccc(S(C)(=O)=O)cc2)cn1 [ETORICOXIB] |  | ED50 [10]: 0.7 mg/kg/day
36 |  |  | COc1ccc2c(c1)c(CC(=O)O)c(C)n2C(=O)c1ccc(Cl)cc1 [INDOMETHACIN] | 45 | Activity [11]: 3.5
37 |  |  | Cc1cnc(NC(=O)C2=C(O)c3ccccc3S(=O)(=O)N2C)s1 [MELOXICAM] |  | ED50 [12]: 0.28 mg/kg/day
38 | 6.08 | 8.08 | CC1(C)OC(c2ccc(S(N)(=O)=O)cc2)=C(c2cccc(F)c2)C1=O [POLMACOXIB] | 47 | Activity [13]: 1.5; ED50 [10]: 0.1 mg/kg/day; ED50 [4]: 0.02 mg/kg/day; ED50 [9]: 0.01 mg/kg/day
39 |  |  | CS(=O)(=O)c1ccc(C2=C(c3ccccc3)C(=O)OC2)cc1 [ROFECOXIB] |  | ED50 [10]: 0.74 mg/kg/day
40 |  |  | Cc1onc(-c2ccccc2)c1-c1ccc(S(N)(=O)=O)cc1 [VALDECOXIB] |  | ED50 [9]: 0.032 mg/kg/day
